For series [1], the target named is Dual specificity mitogen-activated protein kinase kinase 2 (Homo sapiens) (UniProt P36507). Description: Inhibition of MEK2 (unknown origin).
Series [2] relates to Mus musculus. Nature of the series: In vivo inhibition of 4E-BP1 phosphorylation in RIP-Tag2 mouse with pancreatic islet cell carcinoma 75 mg/kg, po bid administered via gavage and measured after 7 days by immunohistochemistry. To be noted: time 7.0 day. The series is classed as functional, organism-based. The essentials: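 RIP-Tag2 mice aged 9–10 weeks dosed 75 mg/kg BID by gavage for 7 days, vehicle Labrifil or water; perfusion fixation, 60–80 µm tumor sections immunostained for phospho-4E-BP1, phospho-Akt or phospho-S6K with CD31; fluorescence/confocal imaging; 3–8 mice per group.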

Series [3] in a line: Drug concentration in nu/nu CD-1 mouse plasma xenografted with human GEO cells at 75 mg/kg administered for 14 days and measured 8 hr post last dose. It counts as ADME, organism-based.
The target of series [4] is Phosphatidylinositol 4,5-bisphosphate 3-kinase catalytic subunit gamma isoform (Homo sapiens, UniProt P48736). Nature of the series: Inhibition of PI3Kgamma (unknown origin) in presence of ATP by HTRF assay. The essentials: (§1)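 PI3K activity by HTRF assay at […] ATP.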
For orientation: In TR-FRET formats the signal depends on donor and acceptor labels being close together.

The subject of series [5] is Pancreatic islet cell carcinoma. Description: Antitumor activity against pancreatic islet cell carcinoma in RIP-Tag2 mouse assessed as reduction in VEGF production by measuring reduction in tumor vessels associated fluorescence intensity at 75 mg/kg, po bid administered via gavage and measured after 1 to 7 days by immunohistochemical staining based confocal microscopic analysis relative to control. It counts as functional. More on the design: scale not given: the % may be the effect or the level left. The note with it: time 1-7 day. The essentials:
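Treatment began in RIP-Tag2 mice at 9–10 weeks: 75 mg/kg gavage BID for 1, 4 or 7 days, or 20 mg/kg ip QD for 7 days; vehicle Labrifil or water. Tissue fixed by vascular perfusion and 60–80 µm sections stained for VEGF with CD31. VEGF fluorescence intensity measured over whole tumor, tumor cells, or tumor vessels. 3–8 mice/group; ANOVA, Fisher PLSD.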

Series [6] addresses Mitogen-activated protein kinase 10 (Homo sapiens) (UniProt P53779). Nature of the series: Inhibition of JNK3 (unknown origin).
In series [7] the target is T1, DNA-dependent protein kinase catalytic subunit (Homo sapiens, UniProt P78527). Description: Inhibition of DNA-PK activity (unknown origin) presence of ATP.
Series [8] deals with Pancreatic islet cell carcinoma. Nature of the series: Antivascular activity in pancreatic islet cell carcinoma in RIP-Tag2 mouse assessed as suppression of tumor regrowth by measuring reduction in vessel density at 75 mg/kg, po bid administered via gavage pretreated with OSI-930 for 7 days at 200 mg/kg, po followed by compound administration and measured after 1 day. The series is classed as functional, organism-based.

For series [9] the test system is unchanged. Description: Antivascular activity against pancreatic islet cell carcinoma in RIP-Tag2 mouse assessed as reduction in CD31-positive tumor blood vessels at 75 mg/kg, po bid administered via gavage and measured after 1 to 4 days by immunohistochemical staining based fluorescence microscopic analysis. It counts as functional, organism-based. To be noted: time 1-4 day.

Series [10] has the same test system. Nature of the series: Antivascular activity against pancreatic islet cell carcinoma in RIP-Tag2 mouse assessed as reduction in CD31-positive tumor blood vessels at 75 mg/kg, po bid administered via gavage and measured after 7 days by immunohistochemical staining based fluorescence microscopic analysis relative to control. To be noted: time 7 day. The series is classed as functional. More on the design: scale not given: the % may be the effect or the level left. A digest of the protocol:
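For 7 days, RIP-Tag2 mice, 9–10 weeks old, received 75 mg/kg gavage BID, 200 mg/kg gavage QD, or 20 mg/kg ip QD. Perfusion-fixed tumors cut at 60–80 µm and stained for CD31 and type IV collagen basement membrane. Vessel area density from fluorescence images with threshold 30–50; sprouts and empty basement membrane sleeves examined by confocal microscopy. 3–8 mice/group; ANOVA, Fisher PLSD.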

In series [11] the target is RAC-alpha serine/threonine-protein kinase (Homo sapiens) (UniProt P31749). Nature of the series: Inhibition of AKT phosphorylation at Ser 473 site in serum deprived/insulin stimulated human OVCAR-3 cells harboring PTEN and wild type PI3K preincubated for 2 hrs followed by insulin stimulation and measured immediately by Western blot analysis. The note with it: dose 0.001-10 µM. It counts as cell-based. For orientation: A western blot detects proteins with antibodies after separation by electrophoresis.

For series [12], the target named is T1, DNA-dependent protein kinase catalytic subunit. Description: Inhibition of DNA-PK (unknown origin) assessed as reduction in phosphorylated RPA32 level by cell based assay.
Series [13] deals with Pancreatic islet cell carcinoma. Nature of the series: Antivascular activity in pancreatic islet cell carcinoma in RIP-Tag2 mouse assessed as reduction in intratumoral hemorrhage by measuring reduction in TER-119 immunoreactivity at 75 mg/kg, po bid pretreated with OSI-930 for 7 days at 200 mg/kg, po followed by compound administration and measured after 4 days by confocal microscopic analysis relative to control. The series is classed as functional. Also on record: scale not given: the % may be the effect or the level left. To be noted: time 4 day. The essentials: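 Regrowth design in 10-week-old RIP-Tag2 mice: OSI-930 200 mg/kg gavage QD for 7 days, then 4 days of vehicle, 75 mg/kg gavage BID, or 20 mg/kg ip QD; controls received vehicle for 11 days. Perfusion-fixed sections stained for CD31 for vessel density or for the erythrocyte marker TER-119, quantified by confocal microscopy. 3–8 mice/group; ANOVA, Fisher PLSD.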

Series [14] deals with Phosphatidylinositol 4,5-bisphosphate 3-kinase catalytic subunit alpha isoform (Homo sapiens, UniProt P42336). Description: Inhibition of PI3Kalpha (unknown origin) in presence of ATP by HTRF assay.
Series [15] has as its target Epidermal growth factor receptor (Homo sapiens, UniProt P00533). Nature of the series: Inhibition of EGFR phosphorylation (unknown origin) by cell based assay.
The target of series [16] is Serine/threonine-protein kinase mTOR (Homo sapiens, UniProt P42345). Nature of the series: Inhibition of mTOR (unknown origin).
The subject of series [17] is Pancreatic islet cell carcinoma. Description: Additive antitumor activity in pancreatic islet cell carcinoma in RIP-Tag2 mouse assessed as induction of apoptosis by measuring increase in activated caspase-3 level at 100 mg/kg, po bid administered via gavage for 4 days in presence of OSI-930 by immunohistochemistry analysis relative to control. The series is classed as functional. The note with it: time 4 day.

The target of series [18] is Phosphatidylinositol 4,5-bisphosphate 3-kinase catalytic subunit beta isoform (Homo sapiens, UniProt P42338). Description: Inhibition of PI3Kbeta (unknown origin) in presence of ATP by HTRF assay. The essentials: as §1
The target in series [19] is Ephrin type-A receptor 2 (Homo sapiens, UniProt P29317). Description: Inhibition of EphA2 phosphorylation (unknown origin) by cell based assay.
Series [20] concerns the target Vascular endothelial growth factor receptor 2 (Homo sapiens, UniProt P35968). Nature of the series: Inhibition of VEGFR2 phosphorylation (unknown origin) by cell based assay.
Series [21] concerns the target Proto-oncogene tyrosine-protein kinase Src (Homo sapiens, UniProt P12931). Nature of the series: Inhibition of SRC (unknown origin) assessed as reduction in phosphorylated FAK level by cell based assay.
The target of series [22] is Phosphatidylinositol 4,5-bisphosphate 3-kinase catalytic subunit delta isoform (Homo sapiens) (UniProt O00329). Description: Inhibition of PI3Kdelta (unknown origin) at 3 uM by Ambit Kinomescan assay relative to control.
Series [23] deals with Pancreatic islet cell carcinoma. Nature of the series: Antitumor activity against pancreatic islet cell carcinoma in RIP-Tag2 mouse assessed as reduction in VEGF-B expression at 75 mg/kg, po bid administered via gavage and measured after 1 to 7 days by immunoprecipitation based densitometric analysis. It counts as functional, organism-based. The note with it: time 1-7 day. A digest of the protocol:
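VEGF in tumor lysates from treated RIP-Tag2 mice (9–10 weeks old at start; 75 mg/kg gavage BID or 20 mg/kg ip QD) measured with mouse angiogenesis antibody arrays, read as pixel density. 3–8 mice/group, SEM; ANOVA with Fisher PLSD.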

SMILES strings stand for the structures. Activity calls are given as the source filed them.

From ChEMBL document CHEMBL5653605, “Reduced VEGF production, angiogenesis, and vascular regrowth contribute to the antitumor properties of dual mTORC1/mTORC2 inhibitors” (Cancer Res, 2011) come the findings set out here.

T1 sequence (P78527 whole entry): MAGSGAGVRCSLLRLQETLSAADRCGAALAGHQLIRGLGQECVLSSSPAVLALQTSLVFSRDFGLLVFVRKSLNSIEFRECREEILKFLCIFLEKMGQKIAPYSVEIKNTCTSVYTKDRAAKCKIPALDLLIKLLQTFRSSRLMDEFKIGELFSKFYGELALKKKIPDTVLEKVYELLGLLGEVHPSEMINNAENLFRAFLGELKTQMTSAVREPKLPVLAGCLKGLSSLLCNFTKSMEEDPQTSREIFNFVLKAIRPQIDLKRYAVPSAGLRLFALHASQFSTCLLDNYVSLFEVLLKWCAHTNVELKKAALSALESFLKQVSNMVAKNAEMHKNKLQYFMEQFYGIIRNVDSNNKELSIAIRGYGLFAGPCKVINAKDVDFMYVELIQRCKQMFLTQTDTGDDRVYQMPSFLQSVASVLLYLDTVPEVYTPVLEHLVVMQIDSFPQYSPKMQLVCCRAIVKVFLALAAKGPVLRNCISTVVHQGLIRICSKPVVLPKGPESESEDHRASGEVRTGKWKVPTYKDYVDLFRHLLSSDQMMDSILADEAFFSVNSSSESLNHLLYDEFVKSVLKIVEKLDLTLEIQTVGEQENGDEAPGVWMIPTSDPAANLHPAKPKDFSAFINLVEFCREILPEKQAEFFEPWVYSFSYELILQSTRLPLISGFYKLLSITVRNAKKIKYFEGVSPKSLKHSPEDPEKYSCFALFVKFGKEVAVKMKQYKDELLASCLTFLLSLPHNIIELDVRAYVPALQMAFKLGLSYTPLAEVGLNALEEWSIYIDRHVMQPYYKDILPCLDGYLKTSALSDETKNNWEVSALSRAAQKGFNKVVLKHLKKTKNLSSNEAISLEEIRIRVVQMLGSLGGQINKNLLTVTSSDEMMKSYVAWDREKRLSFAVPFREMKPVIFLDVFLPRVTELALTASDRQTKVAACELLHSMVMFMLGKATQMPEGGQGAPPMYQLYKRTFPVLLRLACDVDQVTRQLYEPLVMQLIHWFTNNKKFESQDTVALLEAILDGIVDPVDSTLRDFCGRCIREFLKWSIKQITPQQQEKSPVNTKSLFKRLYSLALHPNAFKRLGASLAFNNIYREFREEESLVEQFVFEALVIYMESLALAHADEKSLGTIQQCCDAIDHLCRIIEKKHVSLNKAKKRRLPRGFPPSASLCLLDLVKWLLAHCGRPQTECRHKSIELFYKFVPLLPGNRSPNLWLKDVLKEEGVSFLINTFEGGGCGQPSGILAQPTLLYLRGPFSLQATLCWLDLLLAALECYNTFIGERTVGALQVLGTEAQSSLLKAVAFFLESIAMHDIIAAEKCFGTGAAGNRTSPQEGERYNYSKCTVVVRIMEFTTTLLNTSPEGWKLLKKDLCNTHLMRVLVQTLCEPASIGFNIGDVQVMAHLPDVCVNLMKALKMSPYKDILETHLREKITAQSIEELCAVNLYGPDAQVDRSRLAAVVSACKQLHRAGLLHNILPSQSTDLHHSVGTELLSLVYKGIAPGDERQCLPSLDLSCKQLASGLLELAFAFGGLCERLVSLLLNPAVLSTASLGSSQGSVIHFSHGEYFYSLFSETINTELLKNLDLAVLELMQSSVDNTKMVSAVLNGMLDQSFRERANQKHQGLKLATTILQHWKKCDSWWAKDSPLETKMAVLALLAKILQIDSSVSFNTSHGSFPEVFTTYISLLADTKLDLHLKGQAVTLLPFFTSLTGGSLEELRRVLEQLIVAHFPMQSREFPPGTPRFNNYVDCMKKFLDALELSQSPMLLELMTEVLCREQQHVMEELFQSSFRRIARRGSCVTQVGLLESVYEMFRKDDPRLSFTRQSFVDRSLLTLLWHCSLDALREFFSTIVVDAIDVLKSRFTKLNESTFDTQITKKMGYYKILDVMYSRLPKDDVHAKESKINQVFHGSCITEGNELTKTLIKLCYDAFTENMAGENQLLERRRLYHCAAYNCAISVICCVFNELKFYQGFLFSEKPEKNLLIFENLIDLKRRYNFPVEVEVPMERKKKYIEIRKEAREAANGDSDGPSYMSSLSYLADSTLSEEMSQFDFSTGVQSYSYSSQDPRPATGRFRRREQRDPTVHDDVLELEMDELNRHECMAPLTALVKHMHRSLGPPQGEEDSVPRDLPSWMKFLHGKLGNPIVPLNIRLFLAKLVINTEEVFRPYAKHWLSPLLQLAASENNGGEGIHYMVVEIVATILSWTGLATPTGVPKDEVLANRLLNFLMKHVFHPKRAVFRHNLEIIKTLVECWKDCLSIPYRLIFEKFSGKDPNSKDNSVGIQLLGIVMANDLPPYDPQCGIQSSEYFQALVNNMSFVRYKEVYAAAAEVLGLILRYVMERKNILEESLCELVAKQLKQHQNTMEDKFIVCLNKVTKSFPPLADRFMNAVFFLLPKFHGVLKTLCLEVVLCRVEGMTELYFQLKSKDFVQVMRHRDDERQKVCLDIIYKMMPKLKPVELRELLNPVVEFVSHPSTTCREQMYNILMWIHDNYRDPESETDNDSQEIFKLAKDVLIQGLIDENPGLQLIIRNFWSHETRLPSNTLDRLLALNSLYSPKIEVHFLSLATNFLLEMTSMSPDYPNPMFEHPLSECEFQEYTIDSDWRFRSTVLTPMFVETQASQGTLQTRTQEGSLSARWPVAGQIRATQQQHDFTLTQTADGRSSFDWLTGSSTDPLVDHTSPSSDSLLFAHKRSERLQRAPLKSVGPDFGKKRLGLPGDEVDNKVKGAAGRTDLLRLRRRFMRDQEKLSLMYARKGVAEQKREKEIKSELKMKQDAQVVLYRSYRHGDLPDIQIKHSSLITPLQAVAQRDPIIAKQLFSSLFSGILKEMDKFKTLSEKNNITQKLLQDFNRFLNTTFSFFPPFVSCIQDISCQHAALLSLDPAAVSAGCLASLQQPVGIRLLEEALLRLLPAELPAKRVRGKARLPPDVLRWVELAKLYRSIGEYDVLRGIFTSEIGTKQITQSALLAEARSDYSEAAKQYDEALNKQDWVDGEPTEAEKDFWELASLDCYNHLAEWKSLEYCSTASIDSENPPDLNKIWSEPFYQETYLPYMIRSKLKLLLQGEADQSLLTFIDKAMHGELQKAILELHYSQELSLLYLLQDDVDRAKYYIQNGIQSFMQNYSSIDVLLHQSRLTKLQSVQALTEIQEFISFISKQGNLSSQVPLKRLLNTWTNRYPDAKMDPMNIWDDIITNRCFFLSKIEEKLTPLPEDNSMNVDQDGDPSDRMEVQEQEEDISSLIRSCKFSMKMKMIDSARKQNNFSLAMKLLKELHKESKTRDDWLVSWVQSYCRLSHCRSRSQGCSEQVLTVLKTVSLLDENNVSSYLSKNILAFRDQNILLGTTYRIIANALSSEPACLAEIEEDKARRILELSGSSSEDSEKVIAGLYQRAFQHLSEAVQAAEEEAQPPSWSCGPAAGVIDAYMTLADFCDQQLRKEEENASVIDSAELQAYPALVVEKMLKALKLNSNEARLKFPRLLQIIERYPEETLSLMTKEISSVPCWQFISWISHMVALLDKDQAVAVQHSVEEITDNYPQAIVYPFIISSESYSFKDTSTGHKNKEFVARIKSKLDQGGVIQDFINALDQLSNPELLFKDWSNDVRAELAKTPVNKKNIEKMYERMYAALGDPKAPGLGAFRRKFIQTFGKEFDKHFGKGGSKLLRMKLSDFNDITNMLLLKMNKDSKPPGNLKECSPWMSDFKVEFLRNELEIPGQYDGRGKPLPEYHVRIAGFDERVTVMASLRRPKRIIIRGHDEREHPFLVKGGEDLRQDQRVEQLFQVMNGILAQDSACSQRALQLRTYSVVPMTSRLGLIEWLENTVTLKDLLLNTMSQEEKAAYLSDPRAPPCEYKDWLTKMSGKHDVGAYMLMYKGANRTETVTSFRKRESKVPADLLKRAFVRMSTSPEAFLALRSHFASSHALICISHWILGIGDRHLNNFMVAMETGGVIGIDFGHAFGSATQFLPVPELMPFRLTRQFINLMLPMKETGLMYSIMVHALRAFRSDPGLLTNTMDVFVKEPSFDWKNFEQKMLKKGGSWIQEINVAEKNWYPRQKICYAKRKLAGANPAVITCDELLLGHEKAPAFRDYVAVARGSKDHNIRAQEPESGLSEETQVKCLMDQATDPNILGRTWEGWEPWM
Chain of RAC-alpha serine/threonine-protein kinase (Homo sapiens) (P31749 whole entry): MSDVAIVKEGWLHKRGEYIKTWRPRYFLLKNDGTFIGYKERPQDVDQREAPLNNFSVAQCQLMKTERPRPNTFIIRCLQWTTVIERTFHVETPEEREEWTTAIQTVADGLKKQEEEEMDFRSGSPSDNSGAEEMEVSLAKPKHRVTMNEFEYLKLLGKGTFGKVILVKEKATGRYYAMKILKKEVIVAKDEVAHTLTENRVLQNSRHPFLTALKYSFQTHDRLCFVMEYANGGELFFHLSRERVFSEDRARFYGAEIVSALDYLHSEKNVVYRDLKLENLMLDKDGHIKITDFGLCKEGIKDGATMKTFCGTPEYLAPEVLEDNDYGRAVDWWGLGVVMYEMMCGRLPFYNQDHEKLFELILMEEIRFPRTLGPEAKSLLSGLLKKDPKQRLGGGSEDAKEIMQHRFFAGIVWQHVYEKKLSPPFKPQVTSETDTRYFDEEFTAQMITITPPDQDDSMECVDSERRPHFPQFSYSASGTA
Chain of Mitogen-activated protein kinase 10 (Homo sapiens) (P53779 whole entry): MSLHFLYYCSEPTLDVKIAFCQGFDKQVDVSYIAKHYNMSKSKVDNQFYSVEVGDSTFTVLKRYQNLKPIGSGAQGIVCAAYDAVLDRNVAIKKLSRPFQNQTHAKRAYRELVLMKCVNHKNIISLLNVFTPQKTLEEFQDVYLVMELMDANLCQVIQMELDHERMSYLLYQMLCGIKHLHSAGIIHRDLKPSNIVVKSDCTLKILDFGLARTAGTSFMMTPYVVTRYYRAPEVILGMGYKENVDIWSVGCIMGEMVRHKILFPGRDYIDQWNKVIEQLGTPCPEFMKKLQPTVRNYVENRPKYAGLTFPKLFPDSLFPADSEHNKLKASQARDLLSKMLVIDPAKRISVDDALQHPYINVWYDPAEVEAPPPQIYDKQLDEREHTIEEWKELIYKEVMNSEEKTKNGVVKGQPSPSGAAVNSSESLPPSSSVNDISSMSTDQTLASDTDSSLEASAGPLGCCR

Take `Nc1nccn2c1c(-c1cc3cccc(Cl)c3[nH]1)nc2[C@H]1CC[C@H](C(=O)O)CC1`: the inhibition entry in [1], in [2] and in [6] was “Active” in each case. Besides, in [3], the concentration at 344 h amounted to 13.2 µM. Moreover, the IC50 in series [4] was 0.46 µM; in series [7], 3.2 µM; in series [12] it was over 40 µM; in series [14], 0.19 µM; in series [15] it was over 40 µM; in [16], 0.011 µM. For the same molecule, the IC50 is 9.3 µM in [18], over 40 µM in series [19], over 40 µM in series [20] and over 40 µM in series [21]. In addition, the Activity in series [5] amounted to 48%; in [10], 23%; in [13] it was 50%; in [17], 700%. In addition, the outcome in series [8], in series [9] and in series [23] was inactive. For the same molecule, the values for the inhibition entry in series [11] and in series [22] were “Dose-Dependent Effect” and over 90%, respectively.

Usually inhibition stands for the share of the control response that was lost under treatment. Broadly, the IC50 is the point on the concentration scale where inhibition reaches its midpoint.
